Test results published in PubChem BioAssay AID1556 (The Scripps Research Institute Molecular Screening Center, 2009).
The campaign covered roughly 290,000 compounds. About 1,300 (0.45%) were called active.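 Rule for the calls: active = inhibition above the mean plus 3 SD of all compounds in the same screening run (cut at about 4.5% in these data); inactive = the rest.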 The entries come from a sample that favours actives as a whole.

Tested on: metallo-beta-lactamase IMP-1 (Pseudomonas aeruginosa)
Experiment: inhibition of IMP-1 nitrocefin hydrolysis – biochemical, epi-absorbance readout, Pseudomonas aeruginosa enzyme, primary screen (AID 1556);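 note: 0% = IMP-1 with DMSO and 100% = DMSO wells lacking enzyme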
Conditions: purified IMP-1, nitrocefin hydrolysis, epi-absorbance fluorescence; at 5.6 µM; hits give high values
Procedure, shortened: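 System: purified IMP-1 / Input: IMP-1 dispensed at 0.2 nM / Medium: 50 mM HEPES pH 7.1, 50 µM ZnSO4, 0.05% Brij 35 / Timing: 15 min enzyme–compound preincubation, then 25 min nitrocefin reaction, 25 °C / Technique: plate fluorescence quenching by hydrolysis product, ex 480/em 530 nm / Repeats: singlicate testing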

Row | SMILES | inhibition
1 | Cc1ccc(C)c(NC2=NCCCS2)c1 | -1.87% (inactive)
2 | CCOC(=O)C1SC2(C(F)(F)C(F)F)CC1(O)c1c(c(OC)c3occc3c1OC)O2 (stereo not given) | -3.5% (inactive)
3 | CCCCn1c(=O)c(C(=O)Nc2ccccc2Cl)c(O)c2ccccc21 | -1.42% (inactive)
4 | Clc1ccc2nc3c(c(-c4ccccc4)c2c1)CNCC3 | -2.18% (inactive)
5 | CCN1C(=O)C(=Cc2c(C)n(CC(=O)NCC3CCCO3)c3ccccc23)C(=O)N(CC)C1=S (stereo not given) | 20% (active)
6 | CC1(C)C(c2ccccc2)=NC(c2cccnc2)=[N+]1[O-] | -4.75% (inactive)
7 | COc1cc2nc(N3CCN(C(=O)[C@@H]4CCCO4)CC3)nc(N)c2cc1OC | -4.21% (inactive)
8 | C[N+]12CN3CN(CN(C3)C1)C2 | 5.56% (active)
9 | O=C(O)c1ccccc1NC(=O)C1C2CCC(O2)C1C(=O)O (stereo not given) | -2.48% (inactive)
10 | Cc1cccc(OP(=O)(Oc2cccc(C)c2)OC(c2ccccc2)C(F)(F)F)c1 (stereo not given) | -4.97% (inactive)
